Assay results: PubChem BioAssay
Active and inactive are the calls of the source.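 The calls were made as follows: active = a full or partial loss of lipid-probe fluorescence in the fish gall bladder, intestine or both, judged by eye; inactive = no fluorescence loss, or compound toxic to the fish.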

Assay: inhibitors of larval lipid processing in zebrafish, primary screen, whole organism, PED6 fluorescence, gall bladder and intestine (AID 686);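 also: larvae 5 to 7 days old with five fish per well; signal comes from phospholipase A2 cleavage of quenched PED6 carried via bile; overnight exposure to compound and PED6 before scoring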
Details: Zebrafish larvae PED6 lipid processing, fluorescence scoring; screened at 20 µM (by protocol)
In short: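 Test system – live zebrafish larvae aged 5-7 days, whole organism · Buffer or medium – E3 fish medium · Reagent – quenched phospholipase substrate PED6, 100 nM final, ingested by larvae · Doses – 20 µM single dose · Incubation – overnight compound and PED6 incubation · Technique – visual fluorescence microscopy scoring of gall bladder, gut · Read-out basis – visual per-well fluorescence inhibition score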

Row | SMILES | outcome
1 | CCOC(=O)c1c(-c2cccs2)csc1NC(=O)CCCC(=O)O | inactive
2 | Fc1ccc(-c2cnc[nH]2)cc1 | inactive
3 | CCOC(=O)c1[nH]c2ccc(Br)cc2c1NC(=O)CNC | inactive
4 | COc1ccc(C2(CN(C(C)=O)C(C)=O)CCCC2)cc1OC | inactive
5 | COc1ccccc1C1C(C#N)=C(N)Oc2cc(C)n(Cc3ccccn3)c(=O)c21 (centres undefined) | inactive
6 | Cc1ccc(C(=O)/C=C/Nc2cccc(O)c2)cc1 | inactive
7 | O=C(C1CC1(c1ccccc1)c1ccccc1)N1CCOCC1 (centres undefined) | inactive
8 | COC(=O)CNC(=O)c1c(C)cc(=O)oc1C | inactive
9 | COc1ccc(CCn2c(=N)c(C(=O)NCc3ccco3)cc3c(=O)n4ccccc4nc32)cc1 | inactive
10 | Nc1nc(NC(=O)c2cccs2)nn1-c1ccccc1 | inactive
11 | Cc1c(O)c(CN2CCCC(C)C2)cc2c3c(c(=O)oc12)CCC3 (centres undefined) | inactive
12 | COc1ccc(CCn2c(=N)c(C#N)cc3c(=O)n4ccccc4nc32)cc1 | inactive
13 | Cn1c(SCC(=O)N2CCOCC2)nnc1-c1cccc(NC(=O)c2ccccc2F)c1 | inactive
14 | O=C(NC1CCS(=O)(=O)C1)c1c(NC(=O)C2COc3ccccc3O2)sc2c1CCCC2 (centres undefined) | inactive
15 | COC(=O)C(NC(C)=O)(Nc1nc2ccc(S(C)(=O)=O)cc2s1)C(F)(F)F (centres undefined) | inactive
16 | COc1ccc2c(c1)C1(C)CC(C)(C)N2C(=O)N1c1ccccc1 (centres undefined) | inactive
17 | CCCCCn1c2nc3ccccc3nc2c2c(=O)n(CC(C)C)cnc21 | inactive
18 | Nc1nnnn1/N=C/c1ccccn1 | inactive
19 | Cc1nnc2n(-c3ccccc3)c(=O)c3c4c(sc3n12)CCCC4 | inactive
20 | CCc1nc2sc3c(c2c(=O)o1)CCCC3 | inactive

Row | SMILES | outcome
21 | CCOC(=O)CNC(=O)Nc1ccccc1C(=O)OC | inactive
22 | COc1ccc(C(=O)NCCCCCC(=O)O)cc1OC | inactive
23 | CCOC(=O)C1=C(CSc2nc(C)cc(C)c2C#N)OC(N)=C(C#N)C1c1cccs1 (centres undefined) | inactive
24 | COc1cc(NC(=O)NC(C)(C(F)(F)F)C(F)(F)F)cc(OC)c1OC | inactive
25 | COC(=O)C(NC(C)=O)(Nc1ccccn1)C(F)(F)F (centres undefined) | inactive
26 | CC1(C)CNC(=O)c2sc(N3CCOCC3)nc2C1 | inactive
27 | CCOC(=O)c1ccc(CC2S/C(=C(\C#N)C(C)=O)NC2=O)cc1 (centres undefined) | inactive
28 | CC(=Nc1cccc(O)c1)c1sc2ccccc2c1O | inactive; toxic
29 | COc1cccc(N2C(=O)C(O)=C(C(C)=O)C2c2ccc(OC)c(OC)c2)c1 (centres undefined) | inactive
30 | O=S(=O)(c1ccc2ccccc2c1)N(CC(O)CN1CCOCC1)c1ccccc1 (centres undefined) | inactive
31 | Cc1c(O)c(CN2CCCCC2)cc2c3c(c(=O)oc12)CCC3 | inactive
32 | O=S(=O)(NCc1cccnc1)c1cccc2nsnc12 | inactive
33 | Cc1cc(O)c(C(C)C)cc1N=C1CSC(=O)N1 | inactive
34 | Cc1nc2sc(C#N)c(N)c2c2c1CCCC2 | inactive
35 | N#C/C(C(=O)N1CCOCC1)=C1/SC(Cc2ccccc2)C(=O)N1c1ccccc1 (centres undefined) | inactive
36 | CN(CC(O)COc1ccc(OCC(O)CN(C)C2CCCCC2)cc1)C1CCCCC1 (centres undefined) | inactive
37 | Cn1c(=O)[nH]c(=O)c2c1nc(N(CCO)Cc1ccccc1)n2Cc1ccccc1Cl | inactive
38 | Cc1nn(-c2ccccc2)c2c1C(=O)NC(=O)C(C)(C)C2 | inactive
39 | Cc1ccc(-n2ncc3c(N4CCN(c5ccccc5)CC4)ncnc32)c(C)c1 | inactive
